According to ChEMBL document CHEMBL4513216, “Probing the Open Global Health Chemical Diversity Library for Multistage-Active Starting Points for Next-Generation Antimalarials” (ACS Infect Dis, 2020):

Assay: Toxicity liver stage against HepG2, at 10uM
Format: cell-based
Set-up: test concentration 10 uM, cell line HepG2-A16-CD81EGFP
Conditions: human, HepG2-A16-CD81EGFP cells; read-out: INHIBITION
Outline: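 Uninfected HepG2-A16-CD81EGFP cells, 3 × 10^3 per well, 1536-well, plated on prespotted compound at 10 μM final, parasite-free screening media added to match infected plates; puromycin 10 μM positive, DMSO 0.5% negative; run in parallel with 48 h PbLuc assay at 37 °C, 5% CO2; viability by CellTiter-Glo luminescence, normalized to controls.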

Row | Compound | cytotoxicity at 10 µM [%]
1 | CC(C)c1nc(C2CCCN2c2cnc3cc(F)c(F)cc3n2)no1 (stereo not given) | 5.18
2 | Cc1nnc(-c2cccc(N3CCC(NC4CCSC4)CC3)c2)s1 (stereo not given) | 0.276
3 | Cc1cc(C)n(C2CN(C(=O)Cn3c(=O)c(C)nc4ccccc43)C2)n1 | -7.59
4 | Cc1cnn(CC2CCCN2C(=O)c2cccc(CC#N)c2)c1 (stereo not given) | -8.62
5 | COc1cccc2cc(CNC(C)(C)C(=O)N3CCC(O)CC3)oc12 | -12.2
6 | CC1CCc2nc(O)c(C(=O)NCCN(C)C)cc2C1 (stereo not given) | -13.8
7 | Cc1ccc(CN2CCN(C3CCSCC3)CC2CCO)o1 (stereo not given) | -3.96
8 | CCn1ccnc1C1CCN(Cc2cccc(C)n2)CC1 | -7.93
9 | O=C1CO[C@H]2CN(Cc3cccc4[nH]ccc34)C[C@@H]2N1C1CCOCC1 | -17.3
10 | Cc1nc2c(c(NC3CC3)n1)CCN(C(=O)CCO)CC2 | -68.3
11 | CCS(=O)(=O)N1CCC2(CCN(C(=O)c3cccs3)CC2)CC1 | -99.9
12 | COc1cccc(CNc2nc(N3CCOCC3)ns2)c1OC | -2.76
13 | Cc1ccc(C(=O)NC2CCN(S(C)(=O)=O)CC2)c(=O)[nH]1 | 15.7
14 | CC(=O)N1CC(C(=O)Nc2cccc(OC(F)F)c2)C1 | 1.22
15 | c1ccc(CN2CC[C@H]3[C@H]2CCN3c2ncccn2)nc1 | 1.24
16 | CCc1cc(N[C@H]2CCC[C@H]2CO)n2nc(C)c(C)c2n1 | 3.41
17 | O=C(CCn1cncn1)N1C[C@@H]2CC[C@H]1CN(Cc1ccncc1)C2 | 9.53
18 | COCC(O)CN1CCC(NC(=O)c2cccc(C)c2)CC1 (stereo not given) | 1.44
19 | CS(=O)(=O)N1CCOCC2(CCN(C(=O)c3cnccn3)CC2)C1 | -0.152
20 | NS(=O)(=O)Cc1cccc(C(=O)N2CCCC(n3cccn3)C2)c1 (stereo not given) | 1.25
21 | Cn1cccc(NC(=O)COc2ccc(Br)cc2)c1=O | 8.35
22 | Cc1cc(S(=O)(=O)NC(=O)CCc2cncc(F)c2)c(C)s1 | -1.99

Row | Compound | cytotoxicity at 10 µM [%]
23 | FC(F)CN1CCOC(Cn2cccn2)C1 (stereo not given) | -9.94
24 | CCCn1ccnc1-c1nccn1CCn1cnnc1 | -3.53
25 | CC(Oc1ccc(F)cc1F)C(=O)N1CCC2(CCCO2)CC1 (stereo not given) | 2.24
26 | CN(CC(=O)NC1(C)CCS(=O)(=O)C1)Cc1ccc(F)c(F)c1 (stereo not given) | -1.55
27 | CC(C)NC(=O)[C@H]1C[C@H]2CN(C(=O)NCCc3ccccc3)C[C@@H]1O2 | 1.25
28 | Cc1cnn(CCNCc2cc(=O)n3cc(Cl)ccc3n2)c1 | 0.217
29 | COC(=O)N1CCC(Nc2ccc(Cl)c(C#N)n2)C1 (stereo not given) | -3.44
30 | O=S1(=O)C[C@@H]2[C@H](C1)N(Cc1ccoc1)CCN2Cc1ccncc1 | -0.452
31 | CNc1snc(C)c1C(=O)N1CCCC(n2cc(C)cn2)C1 (stereo not given) | -3.42
32 | CS(=O)(=O)N1CC[C@H]2OCC[C@@]2(C(=O)NCc2ccccn2)C1 | -84.7
33 | Cc1ccc(CN2CCOC3(COCCN(S(C)(=O)=O)C3)C2)o1 (stereo not given) | 11.7
34 | CCN(CC1CCOC1)C(=O)c1ccc(N2CCOCC2)c(F)c1 (stereo not given) | -2.45
35 | CCN(Cc1ccncc1)CC1(O)CCN(C(=O)c2ccccc2C)C1 (stereo not given) | -22
36 | O=S(=O)(C1CC1)N1CCn2cc(CNc3ccccn3)nc2C1 | 8.04
37 | CC(C)CC(=O)N1CCCC2(CC(C(=O)Nc3ccccc3)=NO2)C1 (stereo not given) | 1.46
38 | O=C(Cn1cccc2oc(=O)nc1-2)NCC1Cc2ccccc2O1 (stereo not given) | -7.79
39 | Cn1ccnc1-c1cccc(NC(=O)NCCN2CCOCC2)c1 | -7.85
40 | CCC[C@H]1CN(C2CCOCC2)C[C@@H]1NC(=O)CCCn1ccnc1 | 8.06
41 | Fc1cccc(-n2cccn2)c1NCc1nnc(C2CC2)o1 | -5.48
42 | Cc1ccc(C(=O)NCCCN2CCOCC2)c(Cl)c1 | -12.5
43 | CN(CCCc1cc(-c2ccc(F)cc2)n(C)n1)CC(=O)NC(N)=O | 1.04
44 | c1ccc(OCC2CC2)c(CNC2CCc3ncnn3C2)c1 (stereo not given) | -6.72

Row | Compound | cytotoxicity at 10 µM [%]
45 | Cn1ccnc1CN1CCCN(C(=O)c2ccc3ccccc3c2)CC1 | -8.66
46 | CCOCCOc1ccccc1C(=O)N1C[C@H](C2CC2)[C@@H](N)C1 | -0.332
47 | CN(C)S(=O)(=O)c1ccc(-c2nc(C#N)c(NC3CC3)o2)o1 | -18.4
48 | COc1ccc(S(=O)(=O)NC(=O)C(C)OC)c(OC)c1 (stereo not given) | -6.67
49 | O=C(c1cccc(S(=O)(=O)NC[C@@H]2C[C@H](F)CN2)c1)N1CCCCC1 | 3.5
50 | Cc1ccc(C(=O)N2CC[C@@H]3[C@H]2CCC(=O)N3CCN(C)C)cn1 | -0.726
51 | COc1cc(C(C)=O)ccc1OC12CCCN(CC1)C2 (stereo not given) | 10.2
52 | COc1ccc(C(NCc2ccc(C#N)cc2)C2CC2)cc1 (stereo not given) | 7.18
53 | CN(C)CCN1CCN(C(=O)c2ccn(C)c(=O)c2)CC1 | -4.14
54 | CC(NC(=O)Nc1ccc(OC2CCCC2)cc1)c1nc[nH]n1 (stereo not given) | -5.42
55 | Cc1ccc(CN2C[C@@H]3CN(CC4CCOCC4)CCO[C@@H]3C2)s1 | -12.7
56 | O=C(c1cnccn1)N1CCC2(CC1)C(=O)NCC2c1ccccc1 (stereo not given) | -3.68
57 | CC1CCN(C(=O)C(C)N2CCN(c3nccs3)CC2)CC1 (stereo not given) | 0.583
58 | Cn1ccnc1-c1nc(N2CCCCC2)ncc1-c1ccccc1F | 12.4
59 | CS(=O)(=O)N1Cc2ccnn2CC(C(=O)NCc2cccnc2)C1 (stereo not given) | -88.9
60 | COc1cccc(S(=O)(=O)NC(=O)COC2CCCCC2)c1 | -0.502
61 | O[C@H]1Cc2ccccc2[C@H]1Nc1ncccc1C(F)(F)F | 5.95
62 | Cc1cc(C(=O)N2CCC(c3nnc(Cn4ccnc4)n3C)CC2)cs1 | -114
63 | O=C(NCCn1cccc1)c1c(O)cc(F)cc1F | -5.22
64 | CC(C(=O)Nc1ccnn1C(C)C)N1CCN(Cc2ccon2)CC1 (stereo not given) | 0.72
65 | Cc1nc2n(n1)CC(NCc1ccccc1OCC(=O)N(C)C)CC2 (stereo not given) | 7.61
66 | Cc1nc(C)n(CC2CN(Cc3nccs3)Cc3nccn3C2)n1 (stereo not given) | -140

Row | Compound | cytotoxicity at 10 µM [%]
67 | CCc1nc(CCNc2ccc(S(N)(=O)=O)cc2C#N)cs1 | -54.6
68 | CN(C)CC1(O)CCN(C(=O)c2ccc(-n3cnnc3)cc2Cl)C1 (stereo not given) | -5.06
69 | N#Cc1cccc(C(=O)N2CC(c3nc(-c4ccc[nH]c4=O)no3)C2)c1 | -4.13
70 | CC(NCC(N)=O)c1c(F)cccc1Cl (stereo not given) | -0.725
71 | O=C1CCC2(CCOC2)CN1Cc1ccc2nsnc2c1 (stereo not given) | -7.73
72 | CCSCc1csc(-c2ccc(S(C)(=O)=O)cc2)n1 | 8.21
73 | Cc1cc(N2CCCN(C(=O)Cc3csc(C)n3)CC2)ccn1 | -12
74 | CN(Cc1cccc(C(N)=O)c1)CC1CCCN1c1cccnn1 (stereo not given) | -9.75
75 | Cc1cccc(C(=O)N2C[C@@H]3C(CC(=O)NC(C)C)[C@@H]3C2)n1 (stereo not given in full) | -3.69
76 | CCc1ncc(C(=O)N2CCN(Cc3ncccc3C)CC2)cn1 | -4.68
77 | COc1cc2c(cc1OC)S(=O)(=O)N(Cc1ccc(C)cc1)C2=O | 8.74
78 | CC(C)c1nccn1C1CCCN(C(=O)c2ccn(C)c(=O)c2)C1 (stereo not given) | 7.35
79 | Cc1nc(C)c2c(n1)CCN(C(=O)C1(C#N)CC1)CC2 | -102
80 | CCN(C)C[C@@H]1CN(C(=O)c2cc(-c3ccc(F)cc3)n[nH]2)C[C@@H]1CO | -26.4
81 | Nc1cc(N2CCCC(COc3ccc(F)cc3)C2)nc(N)n1 (stereo not given) | -7.58
82 | Cc1nn(C)c2cnn(Cc3ccc(C(=O)N4CCCCC4)o3)c12 | 11.3
83 | Cc1cnn(CC2CCCN2Cc2nc3ccccc3nc2C)c1 (stereo not given) | -1.35
84 | CCN1CCCC1CNCc1cc2cc(OC)c(OC)cc2[nH]c1=O (stereo not given) | 2.63
85 | CN1CC2(CCN(C(=O)Cc3ccccn3)CC2)OCC1=O | -3.39
86 | CCCN1Cc2cc(Br)ccc2OCC1=O | 3.72
87 | CN(C)C(=O)c1cc(-c2ccncc2)[nH]n1 | 0.676
88 | CCc1nc(CN2CCCN(C(=O)c3cn[nH]c3CC)CC2)cs1 | -7.21

Row | Compound | cytotoxicity at 10 µM [%]
89 | Cn1cc(CN2CC3(CCN(Cc4ccsc4)C3)C2)cn1 | -0.182
90 | CCc1ncc2c(n1)CN(CC1CCCCO1)CC2 (stereo not given) | -21.1
91 | O=C1CNc2ncnc(Nc3cnn(Cc4ccccc4)c3)c2N1 | 7.38
92 | Cc1nn(CCO)cc1CN1CCCC1c1nc2c(C)cccc2[nH]1 (stereo not given) | 3.83
93 | COCC1CN(Cc2cccnc2)Cc2nnn(CC3CC3)c21 (stereo not given) | -0.0925
94 | CN(C)c1cc(C(=O)NCCc2n[nH]c(=O)[nH]2)ccn1 | -1.89
95 | Fc1cnc(N2CCCC3(CN(Cc4ccccc4)CCO3)C2)nc1 (stereo not given) | 12.4
96 | CCCc1cncnc1N1CCC2(CCC(=O)N(CCCO)C2)CC1 | 2.8
97 | O=C(c1ccc2c(c1)CCCC2)N1CCn2ncnc2C1 | -4.9
98 | CCn1cc(C(=O)Nc2cc(C)ccc2C)cn1 | 0.946
99 | COCCNC(=O)N1CCSC2(CCCCC2)C1 | 2.07
100 | CCN1CCC2(CCC1=O)CN(c1nccc(N)n1)CCN2C (stereo not given) | 0.562
101 | Cc1nn(C)c(C)c1NC(=O)CN1CCCC1c1noc(C(C)C)n1 (stereo not given) | -1.08
102 | Cc1ccc(C(=O)N2C[C@@H]3OCCN(C)[C@@H]3C2)cn1 | -68.3
103 | Fc1ccc(CN2CC[C@H]3O[C@@H](COCC4CCOCC4)CC[C@H]32)cc1 | 7.64
104 | CO[C@@H]1CCN(Cc2nccs2)C[C@@H]1Cc1cccc(C)c1 | -71.8
105 | CCOc1ncccc1NC(=O)c1cccs1 | 0.932
106 | CCOc1ccc(CCCC(=O)N2CCC(C(=O)NC)C2)cc1C (stereo not given) | 1.85
107 | O=C1COC2(COCCN(Cc3cccnc3)C2)CN1c1ccoc1 (stereo not given) | 3.22
108 | O=C1NCCN1C1CCN(CCOc2cccc3ccccc23)CC1 | -5.72
109 | COc1ccc(CC(=O)N2CCN(Cc3ccco3)C[C@@H]2C)cc1 | 1.42
110 | Cc1nn(CCNS(=O)(=O)NCc2ccccc2)c(C)c1Cl | -6.49
